STAT1 act – increases IFN-gamma driven STAT1 reporter signal | NIH 3T3 STAT1-luciferase reporter, luminescence; 100% = IFN-gamma alone, no compound | activation (% of control), % at 5.5 µM | hit rate 2.6% among 200,000 | AID 932;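 active = activation above the screen-wide mean activation plus 3 SD, cut at about 130% in these data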
APP 5'UTR act – activates APP 5'UTR luciferase reporter; activation, % at 2 µM; hit rate 1% among 190,000; SH-SY5Y APP 5'UTR luciferase reporter, luminescence; zero percent = DMSO vehicle wells; AID 1276;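 active = activation above a set limit, based on mean plus 3 SD of controls, cut at about 140% in these data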
STAT1 inh – inhibitors of IFN-gamma induced STAT1 signaling. NIH 3T3 STAT1-luciferase reporter, luminescence. inhibition, % at 5.5 µM. hit rate 0.35% among 200,000. AID 920;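 active = inhibition above a set limit, the mean inhibition across all tested compounds plus 3 SD, cut at about 34% in these data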
NF-kB expr up – compounds increasing NF-kB expression in human neuronal cells; NF-kB reporter expression; stronger effect = higher value; fold change at 12.5 µM; hit rate 1.6% among 190,000; in the data active = fold change above about 3.3
STAT3 inh-1 – STAT3 signaling inhibition | U3A cells, IL-6 STAT3-luciferase reporter, luminescence; host cell line lacks STAT1 | inhibition, % at 5.5 µM | hit rate 0.89% among 190,000 | AID 862;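 active = inhibition above the mean inhibition across all screened compounds plus 3 SD, cut at about 44% in these data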
STAT3 act – STAT3 signaling activation. U3A cells, IL-6 STAT3-luciferase reporter, luminescence; 100% = signal with IL-6 EC80 alone. activation (% of control), % at 5.6 µM. hit rate 0.91% among 190,000. AID 871;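 active = activation above the screen-wide mean of compound activation plus 3 SD, cut at about 130% in these data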
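System – human U3A cells carrying STAT3-luciferase construct · Probe or stimulus – Interleukin-6, 33 ng/mL · Schedule – compound 1 h, then IL-6 6 h at 37 °C · Signal – luminescence from STAT3-driven luciferase reporter · Evaluation – percent of IL-6-only median luminescence · Benchmarks – IL-6-only high control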
STAT3 inh-2 – STAT3 inhibition, confirmation assay | U3A cells, IL-6 STAT3 luciferase reporter, luminescence; cell line lacks STAT1 | hit rate 45% among 1,200 | inhibition, % at 5.7 µM | shares compounds with STAT3 inh-1;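 active = inhibition above the hit cutoff computed for the primary STAT3 screen, cut at about 44% in these data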
NFkB inh 2 – counter-screen for STAT3 inhibitors: NF-kappaB inhibition | shares compounds with STAT3 inh-1 | HEK293T NF-kB luciferase reporter, TNF-alpha induced | inhibition, % at 5.7 µM | hit rate 36% among 1,200 | AID 1308;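 active = inhibition above the mean of solvent-only control wells plus 3 SD, cutoff set per campaign, cut at about 13% in these data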
STAT1 inh STAT3c – counter-screen for STAT3 inhibitors: STAT1 inhibition | shares compounds with STAT3 inh-1 | NIH 3T3 STAT1-luciferase reporter, IFN-gamma induced, luminescence | inhibition, % at 5.7 µM | hit rate 27% among 1,200 | AID 1317;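 active = inhibition above the mean plus 3 SD of solvent-only control wells, limit set per screening run, cut at about 16% in these data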
A number is an active result; i = inactive; nt = not tested or not shown. Compounds with a hit are over-represented: about 5.1% of the library has one in this group of screens.

SMILES | STAT1 act | APP 5'UTR act | STAT1 inh | NF-kB expr up | STAT3 inh-1 | STAT3 act | STAT3 inh-2 | NFkB inh 2 | STAT1 inh STAT3c
Cc1ccnc(SCC(=O)Nc2sc3c(c2C#N)CCCC3)n1 | i | i | i | i | 71.9 | i | 56.9 | 15.3 | 16.9
COc1ccc(Cl)cc1NC(=O)c1cnc2sccn2c1=O | i | i | i | i | i | i | nt | nt | nt
Cc1nc2sccn2c1-c1csc(NCc2ccccc2)n1 | i | i | i | i | 66 | i | 51 | i | i
O=[N+]([O-])c1ccc(N/N=C/c2sc(N3CCOCC3)nc2-c2ccccc2)c(S(=O)(=O)Nc2ccc(Cl)cc2)c1 | i | i | i | i | 81 | i | 71 | 48 | 54
O=C(N/N=C/c1ccccc1OCc1ccccc1)c1cccs1 | i | i | i | i | i | i | nt | nt | nt
CCOc1ccc(C(C)=O)cc1CSC(=N)N | i | i | i | nt | i | i | nt | nt | nt
COc1ccc(-n2cc(C(=O)c3ccc4ccccc4c3O)cn2)cc1 | i | i | i | i | i | i | nt | nt | nt
O=C(CSc1nnc(-c2cccnc2)s1)Nc1ccnc2ccccc12 | i | i | i | i | 72.2 | i | 82.2 | 21.6 | 18.1
CC(=O)Nc1nonc1NC(C)=O | i | i | i | i | i | i | nt | nt | nt
Cc1cccc(N=C2NN=C(c3ccccc3F)CS2)c1C | i | i | i | i | i | i | nt | nt | nt
O=C(Nc1cccc(Cl)c1)Nc1ccnc(-c2cccnc2)n1 | i | i | i | i | 55 | i | 65 | i | i
COc1cccc(-c2cc(C(=O)Nc3cc(C)n(Cc4ccc(Cl)cc4)n3)no2)c1 | i | i | i | i | 55.0 | i | 69.8 | 19.9 | i
O=C(CSc1nnc(NC(=O)c2ccc3c(c2)OCO3)s1)NCc1ccco1 | i | i | i | i | 53 | i | i | i | i
Cc1cc(C)nc(SCC(=O)Nc2ccc(N3CCOCC3)c(Cl)c2)n1 | i | i | i | i | 45 | i | 51 | i | 24
O=C(COC(=O)c1cccs1)c1ccc2c(c1)OCCO2 | i | i | i | i | 54 | i | i | i | i
O=C(Cn1cnc2sc(-c3ccccc3)cc2c1=O)N1CCOCC1 | i | i | i | i | i | i | nt | nt | nt
CC1CCN(c2nc3ccc(C(=O)N4CCN(Cc5ccc6c(c5)OCO6)CC4)cc3s2)CC1 | i | i | i | i | 49 | i | i | i | i
COc1ccc2nc(NC(=O)c3ccoc3C)sc2c1 | i | 142 | i | 11 | 63 | i | i | i | i
CCCCc1ccc(/C=C(\C#N)C(N)=S)s1 | i | i | i | i | 44 | i | i | i | 17
CC(C)n1c(NCCc2ccccc2)nc2c1c(=O)n(C)c(=O)n2C | i | i | i | i | 45.3 | i | i | i | 32.4
CC(C)COC(=O)c1ccc2c(c1O)C(=O)c1ccccc1C2=O | i | i | i | i | 46 | i | i | i | i
Cc1c(C(=O)Nc2ccc3c(c2)OCCO3)sc2nc(-c3ccccc3)cn12 | i | i | 34 | i | 51 | i | i | i | i
O=C(CCS(=O)(=O)c1cccs1)Nc1ccc(C(=O)NCc2cccs2)cc1 | i | i | i | i | i | i | nt | nt | nt
Cn1c(SCc2ccccc2)nnc1-c1cccs1 | i | i | i | i | i | i | nt | nt | nt
Cc1ccc(C(=O)/C=C/Nc2cccc(O)c2)cc1 | i | 138 | i | 13 | 94 | i | 90 | 32 | 34
SMILES | STAT1 act | APP 5'UTR act | STAT1 inh | NF-kB expr up | STAT3 inh-1 | STAT3 act | STAT3 inh-2 | NFkB inh 2 | STAT1 inh STAT3c
Cc1nn(C)c(C)c1CN(Cc1nc(CCC(C)C)no1)C(C)C | i | i | i | i | 76 | i | 78 | 27 | 20
O=C(Nc1ccc(N2CCCC2)cc1)C(c1ccccc1)c1ccccc1 | i | i | i | i | i | i | nt | nt | nt
CC(C)(C)c1ccc(C(=O)Nc2cccc3c(=O)[nH][nH]c(=O)c23)cc1 | i | i | i | i | 67.4 | i | i | i | i
COc1cccc(N2CCN(c3c4c(nc5ncnn35)CCC4)CC2)c1 | i | i | i | i | 56 | i | 43 | i | 17
C#CCN(CC=C)C(=O)CCc1nnc(COc2ccccc2)o1 | i | i | i | i | i | i | nt | nt | nt
CC[n+]1ccccc1/C=C/c1ccc(N(C)C)cc1 | i | i | i | i | 68 | i | 60 | i | i
O=C(c1cccn2c(=O)c3ccccc3nc12)N1CCN(c2ccccn2)CC1 | i | i | i | i | 51 | i | i | i | i
COc1cc(C#N)c(N=C(SCC#N)N2CCOCC2)cc1OC | i | i | i | i | i | i | nt | nt | nt
Fc1ccc(-c2nnc(SCc3cccnc3)o2)cc1 | i | i | i | i | i | i | nt | nt | nt
COc1ccc(Oc2cnn(-c3ccccc3)c(=O)c2Br)cc1 | i | i | i | i | i | i | nt | nt | nt
c1ccc(-c2ccc(-c3ccccn3)nn2)nc1 | i | i | i | i | 51 | i | i | i | i
CC(C)COc1ccc(C(=O)Nc2ccc(SC(F)F)cc2)cc1 | i | i | i | i | i | i | nt | nt | nt
COC(=O)c1ccc(C(=O)NC(=S)Nc2nc3c(s2)CCCC3)cc1 | i | i | i | i | i | i | nt | nt | nt
CCOc1ccc(-c2c[n+]3c(n2-c2ccccc2)CCCCC3)cc1 | i | i | i | i | 56 | i | 73 | i | 28
CCOC(=O)c1ccc(NC(=O)c2ccc(C)c(S(=O)(=O)N3CCOCC3)c2)cc1 | i | i | i | i | 72 | i | 69 | 22 | i
COc1cccc(NC(=O)Nc2ccc3c(c2)nc(C)n3C)c1 | i | i | i | 5.71 | 53.7 | i | i | i | i
COc1ccc(-c2csc(N(CCc3ccccc3)C(=O)COc3ccccc3)n2)cc1 | i | i | i | i | i | i | nt | nt | nt
CCn1cc([N+](=O)[O-])c(C(=O)Nc2nc(-c3ccc(C)cc3)c(C)s2)n1 | i | i | i | i | 56 | i | i | i | i
CC(=O)NC(Cc1ccc(F)cc1)C(=O)NC1CCN(c2ncccc2[N+](=O)[O-])CC1 (centres undefined) | i | i | i | i | i | i | nt | nt | nt
Oc1ccc(CN2CCN(c3ccccc3)CC2)c2cccnc12 | i | i | i | i | i | i | nt | nt | nt
CCOc1nc(-c2ccc(Cl)cc2)nc2ccccc12 | i | i | i | i | i | i | nt | nt | nt
CCCn1c(C)cc(C(=O)COc2ccc(C)nc2[N+](=O)[O-])c1C | i | i | i | i | i | i | nt | nt | nt
O=C(c1cccn2c(=O)c3cc(Br)ccc3nc12)N1CCN(c2ccccn2)CC1 | i | i | i | i | i | i | nt | nt | nt
O=C(C1CCC(CNc2nc(=S)[nH]c3ccccc23)CC1)N1CCN(c2ccccn2)CC1 (centres undefined) | i | i | i | i | 50.4 | i | 52.5 | i | 34.7

Screening results: PubChem BioAssay, several laboratories
